Measured values taken from paper PMC8604242 (Clinical and Translational Science, 2021).
“Also recorded” adds a separate entry of the source. Like-named read-outs stand apart in the source and are kept apart here.

Assays:
[1] = Safety; assay type: in vivo, human; conditions: single dose of ^14C-evobrutinib
[2] = Metabolite profiling and identification in plasma, urine and feces; assay type: in vivo, human
Outline: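 UPLC‑HR‑MS (QTof) with the eluent fractionated every 7 s, off‑line microplate scintillation counting, and reconstructed radiochromatograms. Urine and feces were pooled per participant covering ≥90% of excreted radioactivity, excluding low‑radioactivity intervals. Plasma (1–24 h) was exhaustively extracted with ethanol/acetonitrile, evaporated under nitrogen at 37°C, and redissolved in ACN/MeOH/water 1+1+8. Nonextractable radioactivity was the precipitate counted by LSC, as % of total. AUCs were noncompartmental.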

[3] = test system: patients with relapsing MS; conditions: cited from earlier work
[4] = test system: human hepatocytes; conditions: cited from earlier work
[5] = test system: BTK; conditions: cited from earlier work
[6] = cited from earlier work
[7] = Plasma PK of evobrutinib by validated LC-MS/MS; assay type: in vivo, human
Outline: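 Unlabeled drug was measured in K2EDTA plasma (100 µL) by validated LC‑MS/MS with an isotopically labeled internal standard. LLOQ was 0.600 ng/ml, linear to 600 ng/ml with 1/x2‑weighted regression. Participants were six healthy men given a single oral 75‑mg solution dose. Noncompartmental Cmax, Tmax, AUC, t1/2, Vz/F and CL/F used actual sampling times. Parent AUC was related to plasma total‑radioactivity AUC.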

[8] = Mass balance: excretion of total radioactivity in urine and feces; assay type: in vivo, human
Outline: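 Six healthy men received one oral 75‑mg solution (30 ml, ~3.6 MBq/~100 μCi ¹⁴C label), followed by two 50‑ml bottle rinses. Urine got scintillation cocktail directly. Feces were homogenized with equal weight of water, dried, and combusted with CO2 trapped in absorber. LSC was done in duplicate. Excretion was expressed against the administered radioactive dose over nominal collection intervals, with descriptive statistics.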

[9] = assay type: in vivo, human; conditions: for AUC0-t of total radioactivity, GM (GM CV, %) / AUC0–24h of total radioactivity, GM (GM CV, %) / Cmax of total radioactivity, GM (GM CV, %) / Tmax of total radioactivity, median (min, max): single 75-mg oral dose
Outline: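 After a single oral 75‑mg ¹⁴C dose in six healthy men, total radioactivity was measured by duplicate LSC. Plasma was spiked directly with cocktail; whole blood was solubilized and decolorized first. Plasma LLOQ was 9.91 ng eq/ml (30 dpm/ml), with sampling from 0.25 h postdose. Noncompartmental parameters used actual sampling times, with descriptive statistics.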

[10] = test system: rat hepatocytes; conditions: cited from earlier work
[11] = single 75-mg oral dose of ^14C-evobrutinib, six healthy men, within 168 h

C=CC(=O)N1CCC(CNc2ncnc(N)c2-c2ccc(Oc3ccccc3)cc2)CC1 [evobrutinib]
Nausea, headache, epistaxis, and nasopharyngitis, number of participants each [1]: 1 participant each | Oropharyngeal pain, number of participants [1]: 2 participants | Serious AEs, deaths, or withdrawals [1]: no serious AEs, deaths, or withdrawals | Severity and relatedness of AEs [1]: mild and not considered study treatment related | Participants who experienced an adverse event ([1]; four of six participants): 67% | Number of metabolites detected and elucidated in feces ([2]; feces): 30 | Number of phase I metabolites fully or partially elucidated ([2]; in vivo): 40 | Number of phase II metabolites fully or partially elucidated ([2]; in vivo): 18 | Total number of metabolites identified in urine, feces, and plasma ([2]; in vivo): 58 | Number of metabolites detected and elucidated in plasma ([2]; plasma): 24 | Geometric mean AUC0–24 of nonextractable radioactivity ([2]; plasma, after exhaustive extraction): 1085 h٠ng eq/ml | Unchanged evobrutinib in feces ([2]; pooled feces): not detected | Unchanged evobrutinib in urine metabolite profiles ([2]; pooled urine): not detected | Number of metabolites detected and elucidated in urine ([2]; urine): 41 | Total number of gadolinium-enhancing lesions on T1-weighted MRI versus placebo ([3]; 75 mg q.d. and b.i.d., over 24 weeks): significantly reduced | Severity of the majority of TEAEs [3]: mild or moderate | Number of different metabolites formed ([4]; rat and human hepatocytes): 23 | BTK occupancy after multiple daily dosing ([5]; 25 mg, multiple daily dosing, healthy participants): Full BTK occupancy | BTK occupancy at 96 h ([5]; doses of greater than or equal to 100 mg): greater than 50% | Maximum BTK occupancy ([5]; reached within ~ 4 h after single doses of greater than or equal to 200 mg): > 90% | Half-life ([6]; 25–200 mg doses): 1.8 to 2.6 h | Participants with treatment-emergent adverse events ([6]; after multiple-dosing, 13 participants): 48.1% | Participants with treatment-emergent adverse events ([6]; after single-dosing, nine participants): 25% | Severity of most TEAEs [6]: mild | Half-life ([6]; healthy participants): ~ 2 h | Time to reach maximum plasma concentration (Tmax) ([6]; healthy participants): ~ 0.5 h | Dose-proportionality, accumulation and time-dependency of PK ([6]; single 25-500 mg, 25-200 mg q.d. for 14 days): dose‐proportional, with no accumulation or time‐dependency with repeat dosing | Cmax ([7]; human, plasma, po, 75 mg): 321 ng/mL | Half-life ([7]; human, plasma, po, 75 mg): 79.8 min | Vd/F ([7]; human, plasma, po, 75 mg): 381 L | Time of individual maximum evobrutinib plasma concentration, range ([7]; plasma, postdose): 0.25 to 0.50 h | AUC0-t of evobrutinib, GM (GM CV, %) ([7]; plasma, single 75-mg oral dose): 375 (19.4) ng (eq) h/ml | AUC0–24h of evobrutinib, GM (GM CV, %) ([7]; plasma, single 75-mg oral dose): 378 (19.4) ng (eq) h/ml | CL/F, GM (GM CV, %) ([7]; plasma, single 75-mg oral dose): 199 (19.4) L/h | Tmax of evobrutinib, median (min, max) ([7]; plasma, single 75-mg oral dose): 0.5 h | Tmax of evobrutinib, median (min, max) ([7]; plasma, single 75-mg oral dose, listed as Evobrutinib): 0.50 (0.25, 0.55) h | Parent drug share of total radioactivity plasma exposure (AUC) ([7]; single dose): 10–13% | Unchanged evobrutinib in excreta (urine or feces) ([8]; single 75-mg oral dose): No unchanged evobrutinib was detected; also recorded: No unchanged evobrutinib was recovered | Total radioactivity excreted in feces, arithmetic mean percentage of dose [8, 11]: 71.0% | Total radioactivity excreted in urine, arithmetic mean percentage of dose [8, 11]: 20.6% | Radioactive dose excreted in feces within 96 h, range ([8]; single 75-mg oral dose, 0-96 h): 66.4–73.5% | Total radioactivity excreted within 72 h after administration (mean) ([8]; single 75-mg oral dose, urine plus feces, first 72 h): 85.3% | Mean total radioactivity recovery within 96 h ([8]; single 75-mg oral dose, urine plus feces, within 96 h): 89.7% | Mean total radioactivity recovery ([8]; single 75-mg oral dose, urine plus feces, within 168 h): 91.6% | Mean blood to plasma ratio of total radioactivity ([9]; at 72 and 96 h postdose): 1.6 | Mean blood to plasma ratio of total radioactivity ([9]; at 0.25 h postdose): 0.6 | Time of individual maximum total radioactivity concentration in plasma, range ([9]; plasma, postdose): 0.25 to 1 h | AUC0-t of total radioactivity, GM (GM CV, %) ([9]; plasma): 3915 (32.7) ng (eq) h/ml | AUC0–24h of total radioactivity, GM (GM CV, %) ([9]; plasma): 2805 (14.8) ng (eq) h/ml | Cmax of total radioactivity, GM (GM CV, %) ([9]; plasma): 1047 (22.8) ng eq/ml | Tmax of total radioactivity, median (min, max) ([9]; plasma): 0.5 h | Tmax of total radioactivity, median (min, max) ([9]; plasma, listed as 14C‐radiolabeled evobrutinib): 0.50 (0.25, 1.00) h | AUC0-t of total radioactivity, GM (GM CV, %) ([9]; whole blood): 4944 (13.6) ng (eq) h/ml | AUC0–24h of total radioactivity, GM (GM CV, %) ([9]; whole blood): 2001 (9.9) ng (eq) h/ml | Cmax of total radioactivity, GM (GM CV, %) ([9]; whole blood): 623 (25.5) ng eq/ml | Tmax of total radioactivity, median (min, max) ([9]; whole blood): 0.5 h | Tmax of total radioactivity, median (min, max) ([9]; whole blood, listed as 14C‐radiolabeled evobrutinib): 0.50 (0.25, 1.00) h

Nc1ncnc(NCC2CCN(C(=O)C(O)CO)CC2)c1-c1ccc(Oc2ccccc2)cc1 (centres unmarked) [evobrutinib‐diol]
Rank among metabolites in human hepatocytes [4]: main metabolite

hydroxyl‐evobrutinib
Rank among metabolites in rat hepatocytes [10]: most abundant metabolite
